Assay results published in ChEMBL document CHEMBL1127779, “Stereospecific synthesis of peptidyl alpha-keto amides as inhibitors of calpain” (J Med Chem, 1994).
In brackets after ≈: the same amount, converted by molar mass. Non-standard residues stand in square brackets, D forms with d. Residues, ends and D or L forms follow the SMILES beside them. ξ: configuration not given here. *: point of attachment. Cbz = O=C(OCc1ccccc1)*; ξNva = CCCC(N)C(=O)O

Columns and labels:
[1] = Tested for solubility of the compound; type: ADME; settings: read-out: S
Method in brief: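 The DMA stock was diluted in 0.9% saline to 3% DMA (inhibitor ≤0.9 mg/mL) and brought to pH 2.75 with 0.1 N HCl. It was sonicated 5 min, held 15 min at room temperature and centrifuged 5 min at 16500g. Supernatant concentration came from C4 reverse-phase HPLC (60 °C, 210 nm) peak area, calibrated against standards in acetonitrile.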

[2] = biological target: T1, Calpain-2 catalytic subunit (Bos taurus, UniProt Q27971); assay: Tested for inhibitory activity on bovine calpain 2 from heart
T1 sequence (Q27971 whole entry): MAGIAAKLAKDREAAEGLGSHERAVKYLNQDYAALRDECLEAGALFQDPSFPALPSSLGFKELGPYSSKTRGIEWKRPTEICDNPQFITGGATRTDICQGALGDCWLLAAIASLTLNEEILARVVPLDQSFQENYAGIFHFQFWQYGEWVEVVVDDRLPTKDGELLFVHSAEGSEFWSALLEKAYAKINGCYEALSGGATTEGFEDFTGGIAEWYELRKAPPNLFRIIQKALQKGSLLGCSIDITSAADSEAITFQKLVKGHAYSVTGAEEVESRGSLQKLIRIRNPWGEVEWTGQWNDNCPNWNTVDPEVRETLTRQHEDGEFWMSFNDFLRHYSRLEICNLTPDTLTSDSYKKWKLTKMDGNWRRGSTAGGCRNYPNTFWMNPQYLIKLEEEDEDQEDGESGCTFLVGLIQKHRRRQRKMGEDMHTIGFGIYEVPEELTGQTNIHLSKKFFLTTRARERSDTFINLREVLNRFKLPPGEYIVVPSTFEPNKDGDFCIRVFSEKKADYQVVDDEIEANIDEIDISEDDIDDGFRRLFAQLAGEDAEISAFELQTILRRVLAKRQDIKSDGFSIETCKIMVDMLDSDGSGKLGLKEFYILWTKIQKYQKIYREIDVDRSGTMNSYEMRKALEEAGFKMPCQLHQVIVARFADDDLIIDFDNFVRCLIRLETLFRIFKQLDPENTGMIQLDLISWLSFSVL

Row | solubility [1] [mg/mL] | Ki [2] [µM] | Structure (SMILES)
1 | 0.73 (≈ 1300 µM) | – | CCS(=O)(=O)CCNC(=O)C(=O)[C@@H](Cc1ccccc1)NC(=O)[C@H](CC(C)C)NC(=O)OCc1ccccc1
2 | – | 0.05 | CCCC(NC(=O)[C@H](CC(C)C)NC(=O)OCc1ccccc1)C(=O)NCC (stereo partly drawn) (Cbz-Leu-[ξNva]-NHEt)
